Measurements reported in ChEMBL document CHEMBL1156125, “Pentacycle derivatives as cannabinoid CB1 receptor ligands” (Bioorg Med Chem Lett, 2009).

How the values were obtained:
[1] = Selectivity ratio of IC50 for human CB2 to IC50 for rat CB1
Outline: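 Competitive radioligand binding in TME buffer (50 mM Tris–HCl, 1 mM EDTA, 3 mM MgCl2, pH 7.4) with 0.5% fatty-acid-free BSA, 1 h at 30 °C. rCB1 used male Sprague-Dawley rat cerebellar membranes with 3 nM [3H]CP55,940. hCB2 used membranes from CHO K-1 cells transfected with human CB2, with 3 nM [3H]WIN55,212-2. Bound ligand was filtered and counted by scintillation. Ratio = hCB2 IC50 / rCB1 IC50.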

Cannabinoid receptor 1 = Cannabinoid receptor 1 (Rattus norvegicus, UniProt P20272); experiment: Displacement of [3H]CP-55940 from CB1 receptor in Sprague-Dawley rat cerebellar membrane; parameters: species or system Cerebellum
Cannabinoid receptor 1, sequence (P20272 whole entry): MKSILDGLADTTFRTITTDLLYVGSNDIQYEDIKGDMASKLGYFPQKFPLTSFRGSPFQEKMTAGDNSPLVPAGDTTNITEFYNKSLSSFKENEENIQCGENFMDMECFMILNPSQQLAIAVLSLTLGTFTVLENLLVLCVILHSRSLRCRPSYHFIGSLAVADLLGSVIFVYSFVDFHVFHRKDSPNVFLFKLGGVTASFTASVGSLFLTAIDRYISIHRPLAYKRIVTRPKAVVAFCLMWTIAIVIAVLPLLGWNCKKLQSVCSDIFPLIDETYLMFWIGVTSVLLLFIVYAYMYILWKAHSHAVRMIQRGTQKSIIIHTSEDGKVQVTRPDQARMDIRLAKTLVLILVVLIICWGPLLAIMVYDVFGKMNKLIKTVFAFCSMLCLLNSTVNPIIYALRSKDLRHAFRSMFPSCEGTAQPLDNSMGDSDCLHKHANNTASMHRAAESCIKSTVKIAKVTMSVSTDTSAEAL
Outline: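 Pelleted membranes were incubated with 3 nM [3H]CP55,940, 0.5% fatty-acid-free BSA and a range of ligand concentrations for 1 h at 30 °C. Bound ligand was filtered on PEI-soaked GF/B and counted by scintillation; IC50 reported.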

Cannabinoid receptor 2 = Cannabinoid receptor 2 (Homo sapiens, UniProt P34972); experiment: Displacement of [3H]WIN-552122 from human CB2 receptor expressed in CHOK1 cells; format: cell-based, CHO-K1
Cannabinoid receptor 2, sequence (P34972 whole entry): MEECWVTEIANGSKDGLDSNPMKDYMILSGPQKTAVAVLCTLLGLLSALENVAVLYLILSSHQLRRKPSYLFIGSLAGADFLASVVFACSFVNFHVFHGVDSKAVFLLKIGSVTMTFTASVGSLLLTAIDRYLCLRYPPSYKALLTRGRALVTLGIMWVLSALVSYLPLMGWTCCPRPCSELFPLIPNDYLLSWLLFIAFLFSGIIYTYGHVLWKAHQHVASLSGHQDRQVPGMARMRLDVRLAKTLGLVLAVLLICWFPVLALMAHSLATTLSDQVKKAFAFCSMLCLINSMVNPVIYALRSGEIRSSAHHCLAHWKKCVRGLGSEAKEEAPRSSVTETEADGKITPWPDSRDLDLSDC
Outline: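 Membranes came from CHO K-1 cells transfected with human CB2 and were prepared in TME buffer (pH 7.4) with centrifugation at 48,000g. Competition used 3 nM [3H]WIN55,212-2 in TME with 0.5% fatty-acid-free BSA across a range of ligand concentrations, 1 h at 30 °C.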

[2] = target: Cannabinoid receptor 1 (Homo sapiens) (UniProt P21554); experiment: Binding affinity to human CB1 receptor expressed in CHO cells by luciferase reporter gene assay
Cannabinoid receptor 1 (Homo sapiens), sequence (P21554 whole entry, looked up): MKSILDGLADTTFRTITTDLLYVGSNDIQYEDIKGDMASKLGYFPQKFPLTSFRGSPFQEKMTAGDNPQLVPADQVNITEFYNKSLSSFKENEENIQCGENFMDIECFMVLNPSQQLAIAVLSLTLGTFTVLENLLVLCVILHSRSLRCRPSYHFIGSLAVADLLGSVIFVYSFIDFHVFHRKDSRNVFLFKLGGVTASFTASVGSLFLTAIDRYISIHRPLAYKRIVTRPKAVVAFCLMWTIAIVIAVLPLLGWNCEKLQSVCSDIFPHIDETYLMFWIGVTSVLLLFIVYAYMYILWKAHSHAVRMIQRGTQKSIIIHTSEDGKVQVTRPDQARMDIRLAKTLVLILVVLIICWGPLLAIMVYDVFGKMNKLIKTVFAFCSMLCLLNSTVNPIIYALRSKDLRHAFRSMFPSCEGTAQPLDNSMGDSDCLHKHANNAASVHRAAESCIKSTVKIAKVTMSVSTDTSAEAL

[3] = Elimination half life in rat at 5 mg/kg, po; format: ADME, organism-based; parameters: dose 5 mg/kg, route oral; details: in vivo, read-out: beta t1/2 (converted)
[4] = Oral bioavailability in rat at 5 mg/kg; format: ADME, organism-based; details: in vivo
[5] = Cmax in rat at 5 mg/kg, po after 1.3 hrs; format: ADME, organism-based; parameters: dose 5 mg/kg, route oral; details: in vivo
Rattus norvegicus = experiment: Systemic clearance in rat at 5 mg/kg, po; format: ADME, organism-based; parameters: dose 5 mg/kg, route oral; details: in vivo

Structure (SMILES)	IC50 (Cannabinoid receptor 1)	also measured
Cc1nnc(-c2c(-c3nnc(C(C)(C)C)o3)nn(-c3ccc(Cl)cc3Cl)c2-c2ccc(Br)cc2)o1	2.56 nM	Ratio IC50 [1]: 162; IC50 (Cannabinoid receptor 2): 414 nM
Cc1nnc(-c2c(-c3nnc(C4(C(F)(F)F)CC4)o3)nn(-c3ccc(Cl)cc3Cl)c2-c2ccc(Br)cc2)o1	4.7 nM	
Cc1nnc(-c2c(-c3nnc(C4(C(F)(F)F)CC4)s3)nn(-c3ccc(Cl)cc3Cl)c2-c2ccc(Cl)cc2)o1	26.9 nM	
Cc1nnc(-c2c(-c3nnc(C4(c5ccc(Cl)cc5)CC4)s3)nn(-c3ccc(Cl)cc3Cl)c2-c2ccc(Cl)cc2)o1	3.23 nM	
Cc1nnc(-c2c(-c3nnc(C4(C(F)(F)F)CC4)s3)nn(-c3ccc(Cl)cc3Cl)c2-c2ccc(Br)cc2)s1	4.21 nM	
Cc1nnc(-c2c(-c3nnc(C(C)(C)C)o3)nn(-c3ccc(Cl)cc3Cl)c2-c2ccc(Cl)cc2)o1	6.47 nM	
Cc1nnc(-c2c(-c3nnc(C4(C(F)(F)F)CC4)s3)nn(-c3ccc(Cl)cc3Cl)c2-c2ccc(Cl)cc2)s1	7.39 nM	
Cc1nnc(-c2c(-c3nnc(C4(C(F)(F)F)CC4)s3)nn(-c3ccc(Cl)cc3Cl)c2-c2ccc(Br)cc2)o1	4.86 nM	
Cc1nnc(-c2c(-c3nnc(C4(c5ccc(Cl)cc5)CC4)o3)nn(-c3ccc(Cl)cc3Cl)c2-c2ccc(Br)cc2)s1	2.13 nM	
Cc1nnc(-c2c(-c3nnc(C(C)(C)C)s3)nn(-c3ccc(Cl)cc3Cl)c2-c2ccc(Br)cc2)o1	4.93 nM	
Cc1nnc(-c2c(-c3nnc(C4(c5ccc(Cl)cc5)CC4)s3)nn(-c3ccc(Cl)cc3Cl)c2-c2ccc(Br)cc2)s1	3.7 nM	Ratio IC50 [1]: > 2700; IC50 (Cannabinoid receptor 2): > 10000 nM
Cc1nnc(-c2c(-c3nnc(C4(C(F)(F)F)CC4)o3)nn(-c3ccc(Cl)cc3Cl)c2-c2ccc(Br)cc2)s1	1.72 nM	IC50 [2]: 38.5 nM; Ratio IC50 [1]: 142; half-life [3]: 1100 min; bioavailability [4]: 7.2%; Cmax [5]: 30 ng/mL; IC50 (Cannabinoid receptor 2): 245 nM; clearance (Rattus norvegicus): 12.6 mL/min/kg

The remaining compounds from weak to strong by IC50 (Cannabinoid receptor 1), led by results:

IC50 (Cannabinoid receptor 1)	Structure (SMILES)	also measured
14.7 nM	Cc1nnc(-c2c(-c3nnc(C4(C(F)(F)F)CC4)o3)nn(-c3ccc(Cl)cc3Cl)c2-c2ccc(Cl)cc2)o1	
10.3 nM	Cc1nnc(-c2c(-c3nnc(C4(c5ccc(Cl)cc5)CC4)o3)nn(-c3ccc(Cl)cc3Cl)c2-c2ccc(Cl)cc2)s1	
4.91 nM	Cc1nnc(-c2c(-c3nnc(C4(c5ccc(Cl)cc5)CC4)o3)nn(-c3ccc(Cl)cc3Cl)c2-c2ccc(Br)cc2)o1	
4.44 nM	Cc1nnc(-c2c(-c3nnc(C4(c5ccc(Cl)cc5)CC4)s3)nn(-c3ccc(Cl)cc3Cl)c2-c2ccc(Br)cc2)o1	
4.14 nM	Cc1nnc(-c2c(-c3nnc(C4(C(F)(F)F)CC4)o3)nn(-c3ccc(Cl)cc3Cl)c2-c2ccc(Cl)cc2)s1	
3.93 nM	Cc1nnc(-c2c(-c3nnc(C4(c5ccc(Cl)cc5)CC4)o3)nn(-c3ccc(Cl)cc3Cl)c2-c2ccc(Cl)cc2)o1	
3.69 nM	Cc1nnc(-c2c(-c3nnc(C(C)(C)C)o3)nn(-c3ccc(Cl)cc3Cl)c2-c2ccc(Br)cc2)s1	
3.03 nM	Cc1nnc(-c2c(-c3nnc(C4(c5ccc(Cl)cc5)CC4)s3)nn(-c3ccc(Cl)cc3Cl)c2-c2ccc(Cl)cc2)s1	
2.83 nM	Cc1nnc(-c2c(-c3nnc(C(C)(C)C)o3)nn(-c3ccc(Cl)cc3Cl)c2-c2ccc(Cl)cc2)s1	
2.56 nM	Cc1nnc(-c2c(-c3nnc(C(C)(C)C)s3)nn(-c3ccc(Cl)cc3Cl)c2-c2ccc(Br)cc2)s1	Ratio IC50 [1]: 167; IC50 (Cannabinoid receptor 2): 427 nM
